Assay results of several laboratories.
Lines come from different studies, so protocols differ.
Cell line: PC-3
Read-out: cell growth or viability

O=C(CN1C(=O)/C(=C/C2CC2)SC1=S)Nc1ccccc1 — inhibition (MTT; 10 µM): 24.1%
COC(=O)c1cccc(NC(=O)C2CCCN(C(=O)c3cc(C(F)(F)F)cc(C(F)(F)F)c3)C2)c1 (stereo not drawn) — inhibition (WST-1; 100 µM): 0%
O=C(CN1C(=O)/C(=C/c2ccc(F)cc2)SC1=S)Nc1ccccc1 — inhibition (MTT; 10 µM): 27.7%
COc1ccc(C(=O)/C=C/c2c(F)cccc2Cl)cc1S(N)(=O)=O — inhibition (SRB; 10 µM): 81%
O=C1Nc2ccccc2C1=NNc1nnc2n1N=C(c1ccccc1)CS2 — inhibition (SRB; 10 µM): 20%
COc1cc(CNC(=O)C[C@H](C)CCC=C(C)C)ccc1OCc1cn(-c2ccc(Cl)cc2)nn1 — inhibition (SRB; 10 µM): 28%
O=C(Nc1cccc(Cc2ccccc2)c1)C1CCCN(C(=O)c2cccc(-c3ccco3)c2)C1 (stereo not drawn) — inhibition (WST-1; 100 µM): 0%
COc1ccc(C(=O)/C=C/c2cccnc2)cc1S(N)(=O)=O — inhibition (SRB; 10 µM): 22%
O=C(Nc1cccc(-c2ccco2)c1)C1CCCN(C(=O)c2cc(C(F)(F)F)cc(C(F)(F)F)c2)C1 (stereo not drawn) — inhibition (WST-1; 100 µM): 0%
COc1ccc(C(=O)/C=C/c2cc3c(cc2Br)OCO3)cc1S(N)(=O)=O — inhibition (SRB; 10 µM): 98%
O=C(CN1C(=O)/C(=C/c2cccc(F)c2)SC1=S)Nc1ccccc1 — inhibition (MTT; 10 µM): 18.9%
COc1ccc(C(=O)/C=C/c2ccccc2Br)cc1S(N)(=O)=O — inhibition (SRB; 10 µM): 79%
O=C(CN1C(=O)/C(=C/c2ccncc2)SC1=S)Nc1ccccc1 — inhibition (MTT; 10 µM): 5.33%
Cn1cnnc1-c1cccc(NC(=O)C2CCCN(C(=O)c3cc(C(F)(F)F)cc(C(F)(F)F)c3)C2)c1 (stereo not drawn) — inhibition (WST-1; 100 µM): 0%
COc1ccc(C(=O)/C=C/c2cccc(Br)c2)cc1S(N)(=O)=O — inhibition (SRB; 10 µM): 135%
